Data on 17 compounds can be found in ChEMBL document CHEMBL4431335, “Synthesis and trypanocidal activity of novel benzimidazole derivatives” (Bioorg Med Chem Lett, 2016).

For series [1], the target named is Triosephosphate isomerase, glycosomal (Trypanosoma cruzi) (UniProt P52270). As to the kind of experiment: Inhibition of recombinant Trypanosoma cruzi triosephosphate isomerase assessed as reduction of DHAP at 200 uM after 2 hrs by measuring NADH consumption by alpha-glycerolphosphate dehydrogenase coupled assay. The method in brief:
(§1)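 Recombinant TIM (T. cruzi or human) at 5 µg/mL was preincubated with compound at 36 °C in 100 mM triethanolamine, 10 mM EDTA, pH 7.4, with compound dissolved in 10% DMSO. After 2 h, 1 µL was transferred into 1 mL of activity mix. Activity was measured as NADH consumed by α-glycerolphosphate dehydrogenase reducing DHAP. Controls were enzyme alone, substrate alone, and enzyme plus DMSO.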

Series [2] has the same target. As to the kind of experiment: Inhibition of recombinant Trypanosoma cruzi triosephosphate isomerase assessed as reduction of DHAP at 100 uM after 2 hrs by measuring NADH consumption by alpha-glycerolphosphate dehydrogenase coupled assay. The method in brief: as §1
A short description of series [3]: Solubility of the compound in DMSO at 200 uM. The format is physicochemical.
Series [4] concerns the target Triosephosphate isomerase (Homo sapiens) (UniProt P60174). The experiment in a line: Inhibition of recombinant human triosephosphate isomerase assessed as reduction of DHAP at 200 uM after 2 hrs by measuring NADH consumption by alpha-glycerolphosphate dehydrogenase coupled assay. The method in brief:
as §1

The nature of series [5]: Cytotoxicity against mouse J774 cells assessed as decrease in cell viability after 24 hrs by resazurin assay. The format is cell-based. The method in brief: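 Mouse J774 macrophages were grown in DMEM with 10% FBS and treated with a range of compound concentrations for 24 h at 37 °C, 5% CO₂, with final DMSO below 1%. Untreated cells served as controls. Resazurin was added for 3 h and fluorescence was read (535/590 nm). Cytotoxicity was scored as % metabolic reduction versus untreated cells, and CC50 was derived.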

In series [6] the target is Triosephosphate isomerase, glycosomal (Trypanosoma cruzi, UniProt P52270). As to the kind of experiment: Inhibition of recombinant Trypanosoma cruzi triosephosphate isomerase assessed as reduction of DHAP after 2 hrs by measuring NADH consumption by alpha-glycerolphosphate dehydrogenase coupled assay. The method in brief: as §1
The test system of series [7] is Trypanosoma cruzi. As to the kind of experiment: Antitrypanosomal activity against epimastigote forms of Trypanosoma cruzi INC-5 isolated from chagas disease patient after 24 hrs by resazurin dye based spectrophotometric analysis. The format is functional, organism-based. Particulars: INC-5, 24 h. The method in brief:
(§2)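 Epimastigotes at 1 × 10⁵/ml were exposed to compound for 24 h at 28 °C. Compounds were taken from 10 mg/mL DMSO stocks and diluted in sterile water, with final DMSO at most 1%. Concentrations were […], with DMSO-treated parasite controls. Viability was read by resazurin fluorescence (535/590 nm). Runs were in duplicate and IC50 was derived.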

For series [8], the system named is Trypanosoma cruzi. The experiment in a line: Antitrypanosomal activity against epimastigote forms of Trypanosoma cruzi NINOA isolated from chagas disease patient after 24 hrs by resazurin dye based spectrophotometric analysis. The format is functional, organism-based. In a few lines: as §2
Series [9] addresses Triosephosphate isomerase (Homo sapiens) (UniProt P60174). As to the kind of experiment: Inhibition of recombinant human triosephosphate isomerase assessed as reduction of DHAP at 100 uM after 2 hrs by measuring NADH consumption by alpha-glycerolphosphate dehydrogenase coupled assay. The method in brief:
as §1

Molecules are shown by their SMILES.

Sequence of Triosephosphate isomerase (Homo sapiens) (P60174 whole entry): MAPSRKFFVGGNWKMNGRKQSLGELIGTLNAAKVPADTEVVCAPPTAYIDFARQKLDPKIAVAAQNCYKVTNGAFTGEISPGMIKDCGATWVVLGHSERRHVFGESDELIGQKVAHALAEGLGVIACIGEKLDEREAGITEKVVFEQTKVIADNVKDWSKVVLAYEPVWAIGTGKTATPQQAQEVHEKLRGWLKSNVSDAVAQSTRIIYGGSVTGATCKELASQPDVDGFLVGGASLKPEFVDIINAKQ
Sequence of Triosephosphate isomerase, glycosomal (P52270 whole entry): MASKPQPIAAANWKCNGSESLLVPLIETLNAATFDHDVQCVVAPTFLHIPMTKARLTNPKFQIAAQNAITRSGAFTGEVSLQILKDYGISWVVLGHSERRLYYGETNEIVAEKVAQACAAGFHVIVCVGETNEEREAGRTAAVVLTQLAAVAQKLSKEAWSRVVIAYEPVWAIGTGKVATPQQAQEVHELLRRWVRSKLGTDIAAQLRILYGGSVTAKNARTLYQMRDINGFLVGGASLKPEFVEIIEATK
Sequence of Triosephosphate isomerase, glycosomal (Trypanosoma cruzi) (P52270 whole entry): as above

Consider `COC(=O)c1cc2nc(SCC(=O)Nc3ccncc3)[nH]c2cc1Cl`, for which the inhibition in series [1] was 33%.

With `COC(=O)c1ccc2nc(SCC(=O)Nc3ncc([N+](=O)[O-])s3)[nH]c2c1`, the inhibition in series [1] was 52%.

Turning to `COC(=O)c1cc2nc(SCC(=O)Nc3ccc([N+](=O)[O-])cn3)[nH]c2cc1Cl`, the inhibition in [2] came out at 0%. For the same compound, the solubility entry in [3] is reported as “Insoluble”.

As to `COC(=O)c1cc2nc(SCC(=O)Nc3ncccn3)[nH]c2cc1Cl`, the inhibition in series [1] was determined as 0%.

Consider `COC(=O)c1cc2nc(SCC(=O)Nc3ccc(OC)cn3)[nH]c2cc1Cl`, for which, in [2], the inhibition was found to be 4%. Further, in series [3], the solubility entry is “Insoluble”.

`COC(=O)c1cc2nc(SCC(=O)Nc3ccccn3)[nH]c2cc1Cl`: the inhibition in [1] was 10%.

Take `COC(=O)c1cc2nc(SCC(=O)Nc3nccs3)[nH]c2cc1Cl`: the inhibition in [4] worked out at 0%; in series [1], 59%. Also, the CC50 at 24 h in [5] stood at 104 µM. The figures for the IC50 (in series [6]; in the series with Trypanosoma cruzi [7]; in the series with Trypanosoma cruzi [8]) were 223 µM, 48.9 µM and 120 µM, respectively.

For `COC(=O)c1cc2nc(SCC(=O)Nc3cccc(Cl)n3)[nH]c2cc1Cl`, the inhibition in [2] came to 21%. In series [3], the solubility result is “Insoluble”.

As for `O=C(CSc1nc2cc(Oc3cccc4ccccc34)c(Cl)cc2[nH]1)Nc1ncc([N+](=O)[O-])s1`, in series [1], the inhibition worked out at 48%.

`COC(=O)c1cc2nc(SCC(=O)Nc3cccc(C(N)=O)n3)[nH]c2cc1Cl`: the inhibition in [2] came to 0%. For the same compound, in [3], the solubility entry was “Insoluble”.

With `COC(=O)c1cc2nc(SCC(=O)Nc3ccccc3)[nH]c2cc1Cl`, the inhibition in series [1] worked out at 33%.

Consider `COC(=O)c1cc2nc(SCC(=O)Nc3cccc(C)n3)[nH]c2cc1Cl`, for which the inhibition in series [2] came to 0%. In addition, the solubility entry in series [3] was “Insoluble”.

As to `COC(=O)c1cc2nc(SCC(=O)Nc3ncc([N+](=O)[O-])s3)[nH]c2cc1Cl`, the inhibition in [4] stood at 15%; in series [1] it was 69%. For the same compound, the cytotoxic concentration (CC50) at 24 h in series [5] turned out to be 84.9 µM. Further, the IC50 in series [6] turned out to be 77 µM; in the series on Trypanosoma cruzi [7], 42.5 µM; in the series with Trypanosoma cruzi [8] it was 95.4 µM.

With `COC(=O)c1cc2nc(SCC(=O)Nc3ccc(Cl)cc3)[nH]c2cc1Cl`, the half-maximal cytotoxic concentration (CC50) at 24 h in series [5] turned out to be 90.4 µM. For the same compound, the inhibition in [2] came to 65%; in [9] it was 0%. Besides, the half-maximal inhibitory concentration (IC50) was 186 µM in the series with Trypanosoma cruzi [7] and 57 µM in the series on Trypanosoma cruzi [8]. Further, the solubility entry in series [3] is listed as “Insoluble”.

For the compound `COC(=O)c1cc2nc(SCC(=O)Nc3cnccn3)[nH]c2cc1Cl`, the inhibition in series [4] is 6%; in series [1] it was 68%. The CC50 at 24 h in series [5] is 135 µM. Further, the figures for the IC50 (in series [6]; in the series with Trypanosoma cruzi [7]; in the series on Trypanosoma cruzi [8]) were 82 µM, 28.7 µM and 98.8 µM, respectively.

As to `COC(=O)c1cc2nc(SCC(=O)Nc3ccc(Cl)cn3)[nH]c2cc1Cl`, the half-maximal cytotoxic concentration (CC50) at 24 h in [5] came out at 82.7 µM. Further, the inhibition in series [2] is 41%; in series [9], 0%. Moreover, the figures for the IC50 with Trypanosoma cruzi [7] and in the series on Trypanosoma cruzi [8] were 95 µM and 124 µM, respectively. Moreover, the solubility result in [3] was “Insoluble”.

Regarding `CC1CS(=O)(=O)CCN1/N=C/c1ccc([N+](=O)[O-])o1` (centres undefined) [NIFURTIMOX], the half-maximal cytotoxic concentration (CC50) at 24 h in [5] was determined as 132 µM. Also, the IC50 was 50.8 µM in the series with Trypanosoma cruzi [7] and 89.8 µM with Trypanosoma cruzi [8].
